In ChEMBL document CHEMBL3600357 (J Med Chem, 2015):
Active and inactive are the calls of the source. The rule behind the calls is not given here.

Legend:
[1] = Octanol water partition coefficient, logP of the compound; assay type: physicochemical
[2] = Intrinsic clearance in monkey liver microsomes; assay type: ADME, Macaca mulatta; conditions: rhesus monkey, read-out: CLH
Rattus norvegicus [3] = assay: AUC in Sprague-Dawley rat at 3 mg/kg, po; assay type: ADME, organism-based; conditions: in vivo
In short: (§1)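 Sprague-Dawley rats. IV dose given as a solution in NMP:PEG200 (10:90); 3 mg/kg PO given as a suspension in CMC:water:Tween (0.5:99:0.5). AUC and Cmax dose-normalized to 1 mg/kg. Mean ± SD from four rats.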

Rattus norvegicus [4] = assay: Oral bioavailability in Sprague-Dawley rat at 3 mg/kg; assay type: ADME, organism-based; conditions: in vivo; in short: as §1
[5] = target: E3 ubiquitin-protein ligase Mdm2 (Mus musculus, UniProt P23804); assay: Inhibition of mouse MDM2 by TR-FRET assay
Sequence of E3 ubiquitin-protein ligase Mdm2 (P23804 whole entry): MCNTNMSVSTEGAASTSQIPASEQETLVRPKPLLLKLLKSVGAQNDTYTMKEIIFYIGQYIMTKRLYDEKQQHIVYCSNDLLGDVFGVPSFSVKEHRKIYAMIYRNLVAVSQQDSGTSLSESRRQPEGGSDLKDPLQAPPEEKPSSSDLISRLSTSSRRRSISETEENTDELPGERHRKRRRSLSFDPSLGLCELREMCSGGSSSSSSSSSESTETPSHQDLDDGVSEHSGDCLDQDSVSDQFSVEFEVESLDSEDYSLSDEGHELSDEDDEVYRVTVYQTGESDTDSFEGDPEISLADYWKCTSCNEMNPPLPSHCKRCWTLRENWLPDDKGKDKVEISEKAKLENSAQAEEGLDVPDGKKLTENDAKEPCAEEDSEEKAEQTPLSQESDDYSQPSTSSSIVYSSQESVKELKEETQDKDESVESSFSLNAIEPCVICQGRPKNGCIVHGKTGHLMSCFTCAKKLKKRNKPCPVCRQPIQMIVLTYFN

Mus musculus = assay: Oral bioavailability in OF1 mouse at 3 mg/kg; assay type: ADME, organism-based; conditions: in vivo
[6] = Protein binding in OF1 mouse plasma by equilibrium dialysis method; assay type: ADME, cell-free; conditions: read-out: PPB
[7] = Cmax in beagle dog at 0.3 mg/kg, po; assay type: ADME, organism-based, Canis lupus familiaris; set-up: dose 0.3 mg/kg, route oral; conditions: in vivo
[8] = Volume of distribution at steady state in cynomolgus monkey at 0.1 mg/kg, iv; assay type: ADME, organism-based, Macaca fascicularis; conditions: in vivo, read-out: Vdss
Cynomolgus monkey [9] = assay: AUC in cynomolgus monkey at 0.3 mg/kg, po; assay type: ADME, organism-based, Macaca fascicularis; conditions: in vivo
Cynomolgus monkey [10] = assay: Oral bioavailability in cynomolgus monkey at 0.3 mg/kg; assay type: ADME, organism-based, Macaca fascicularis; conditions: in vivo
[11] = Protein binding in cynomolgus monkey plasma by equilibrium dialysis method; assay type: ADME, cell-free, Macaca fascicularis; conditions: read-out: PPB
[12] = Inhibition of Ras (unknown origin) assessed as inhibition of Ras-Raf interaction by TR-FRET assay; set-up: species or system Homo sapiens
[13] = target: Induced myeloid leukemia cell differentiation protein Mcl-1 (Homo sapiens, UniProt Q07820); assay: Inhibition of Mcl1 (unknown origin) assessed as inhibition of Mcl1-Bak interaction by TR-FRET assay
Sequence of Induced myeloid leukemia cell differentiation protein Mcl-1 (Q07820 whole entry): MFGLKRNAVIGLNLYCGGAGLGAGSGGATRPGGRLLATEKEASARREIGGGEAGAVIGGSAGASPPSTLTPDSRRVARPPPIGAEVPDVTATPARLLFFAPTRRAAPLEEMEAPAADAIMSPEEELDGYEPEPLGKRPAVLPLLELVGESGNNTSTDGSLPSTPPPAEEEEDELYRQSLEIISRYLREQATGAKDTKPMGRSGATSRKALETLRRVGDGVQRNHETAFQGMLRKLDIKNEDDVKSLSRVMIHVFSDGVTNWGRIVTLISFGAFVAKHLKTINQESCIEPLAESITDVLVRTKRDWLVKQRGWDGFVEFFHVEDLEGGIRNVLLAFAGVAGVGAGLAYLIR

[14] = Inhibition of cell proliferation of human SJSA1 cells expressing p53; conditions: SJSA-1
Rattus norvegicus [15] = assay: In-vivo inhibition of MDM2/p53 interaction in human SJSA1 cells xenografted rat assessed as increase in MDM2 mRNA level at 30 mg/kg, po measured within 72 hrs post dose by qRT-PCR method; assay type: functional, organism-based; conditions: SJSA-1
In short: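 SJSA-1 (MDM2-amplified) tumour-bearing rats were dosed at 30 mg/kg. Tumour samples were collected over time, and p21, MDM2 and PUMA mRNA were measured as p53 pharmacodynamic markers, alongside compound levels.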

SJSA-1 = assay: Antitumor activity against human SJSA1 cells xenografted in rat assessed as reduction tumor growth dosed orally three times per week; assay type: functional, organism-based
In short: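 SJSA-1 tumour-bearing rats were treated either daily or 3qw (Monday, Wednesday and Friday) across a range of doses, and tumour growth was followed over the treatment course. Plasma AUC0-24 was also determined, along with AUC0-48 for the 3qw schedule.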

Rattus norvegicus [16] = assay: Toxicity in human SJSA1 cells xenografted dosed rat assessed as induction of histopathological changes dosed orally on daily basis under q24h regime; assay type: organism-based, SJSA-1; conditions: in vivo, po
In short: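 Rats bearing MDM2-amplified SJSA-1 human tumours, treated daily. Tolerability was monitored during treatment. Histopathology for compound-related findings was performed at the 30 mg/kg daily dose.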

Rattus norvegicus [17] = organism: Rattus norvegicus; assay: Toxicity in rat assessed as changes in testes parameters; assay type: organism-based, Testis; conditions: in vivo
Rattus norvegicus [18] = organism: Rattus norvegicus; assay: Toxicity in rat testes assessed as effect on proliferative cells; assay type: organism-based, Testis; conditions: in vivo
Rattus norvegicus [19] = assay: Toxicity in human SJSA1 cells xenografted rat assessed as change in body weight at 10 mg/kg, po qd (reference value: 1.9 to 6.8%); assay type: organism-based, SJSA-1; conditions: in vivo
Rattus norvegicus [20] = assay: Toxicity in human SJSA1 cells xenografted rat assessed as change in body weight at 20 mg/kg, po qd (reference value: 1.9 to 6.8%); assay type: organism-based, SJSA-1; conditions: in vivo
Rattus norvegicus [21] = assay: Toxicity in human SJSA1 cells xenografted rat assessed as change in body weight at 30 mg/kg, po dosed three times per week (reference value: 1.9 to 6.8%); assay type: organism-based, SJSA-1; conditions: in vivo
Rattus norvegicus [22] = assay: Toxicity in human SJSA1 cells xenografted rat assessed as change in body weight at 70 mg/kg, po dosed three times per week (reference value: 1.9 to 6.8%); assay type: organism-based, SJSA-1; conditions: in vivo
Rattus norvegicus [23] = assay: Toxicity in human SJSA1 cells xenografted rat assessed as mouse survival at 5 mg/kg, po qd; assay type: organism-based, SJSA-1; conditions: in vivo
In short: (§2)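 Tolerability was monitored in SJSA-1 tumour-bearing rats during the daily and 3qw (Monday, Wednesday, Friday) treatment schedules. Histopathology was done on all 3qw doses and on the 30 mg/kg daily group.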

Rattus norvegicus [24] = assay: Toxicity in human SJSA1 cells xenografted rat assessed as mouse survival at 30 mg/kg, po dosed 3 times per week; assay type: organism-based, SJSA-1; conditions: in vivo; in short: as §2
Rattus norvegicus [25] = assay: Toxicity in human SJSA1 cells xenografted rat assessed as mouse survival at 70 mg/kg, po dosed 3 times per week; assay type: organism-based, SJSA-1; conditions: in vivo; in short: as §2
[26] = AUC (0 to 24 hrs) in human SJSA1 cells xenografted rat assessed as mouse survival at 5 mg/kg, po qd; assay type: ADME, organism-based, SJSA-1; set-up: time < 24 hr, dose 5 mg/kg, route oral; conditions: in vivo
In short: (§3)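 Rats bearing MDM2-amplified human SJSA-1 tumors, dosed orally either daily or 3qw (Monday, Wednesday, Friday). Plasma exposure reported as AUC0-24, plus AUC0-48 for the 3qw schedule.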

[27] = AUC (0 to 24 hrs) in human SJSA1 cells xenografted rat assessed as mouse survival at 10 mg/kg, po qd; assay type: ADME, organism-based, SJSA-1; set-up: time < 24 hr, dose 10 mg/kg, route oral; conditions: in vivo; in short: as §3
[28] = AUC (0 to 24 hrs) in human SJSA1 cells xenografted rat assessed as mouse survival at 30 mg/kg, po dosed 3 times per week; assay type: ADME, organism-based, SJSA-1; set-up: dose 30 mg/kg, time < 24 hr, route oral; conditions: in vivo; in short: as §3
[29] = AUC (0 to 48 hrs) in human SJSA1 cells xenografted rat assessed as mouse survival at 30 mg/kg, po dosed 3 times per week; assay type: ADME, organism-based, SJSA-1; set-up: time < 48 hr, dose 30 mg/kg, route oral; conditions: in vivo; in short: as §3
[30] = AUC (0 to 48 hrs) in human SJSA1 cells xenografted rat assessed as mouse survival at 70 mg/kg, po dosed 3 times per week; assay type: ADME, organism-based, SJSA-1; set-up: time < 48 hr, dose 70 mg/kg, route oral; conditions: in vivo; in short: as §3

Work on `COc1cc2c(cc1OC(C)C)[C@H](c1ccc(Cl)cc1)N(c1ccc(N(C)C[C@H]3CC[C@H](N4CCN(C)C(=O)C4)CC3)cc1)C(=O)C2` [CGM-097] yielded a logP [1] of 5.8, a microsomal CLint [2] of 26.6 µL/min/mg and an AUC (Rattus norvegicus [3]) of 2.779 µM·h. The F (Rattus norvegicus [4]) was 81%, the Ki [5] was 65.9 nM and the F (Mus musculus) was 71%. It also gave a fraction unbound [6] of less than 0.01, a Cmax [7] of 251 nM and a Vd [8] of 2 L/kg. The AUC (Cynomolgus monkey [9]) was 3.73 µM·h, the F (Cynomolgus monkey [10]) was 57% and the fraction unbound [11] was less than 0.01. For the same molecule, the IC50 [12] was 4500 nM, the IC50 [13] was greater than 50000 nM and the IC50 [14] was 353 nM. For the same molecule, the inhibition (Rattus norvegicus [15]) was “Active”, the “growth inhibition (GI)” value (SJSA-1) was “Dose-dependent effect” and the Activity (Rattus norvegicus [16]) was “Non-toxic”. For the same molecule, the Activity (Rattus norvegicus [17]) was “Toxic”, the Activity (Rattus norvegicus [18]) was “Non-toxic” and the Activity (Rattus norvegicus [19]) was 1.8%. For the same molecule, the Activity (Rattus norvegicus [20]) was 3.4%, the Activity (Rattus norvegicus [21]) was 4.5% and the Activity (Rattus norvegicus [22]) was 7%. The Activity (Rattus norvegicus [23]) was “Non-toxic”, the Activity (Rattus norvegicus [24]) was “Non-toxic” and the Activity (Rattus norvegicus [25]) was “Non-toxic”. It also gave an AUC at 24 h [26] of 34 µM·h, an AUC at 24 h [27] of 61 µM·h and an AUC at 24 h [28] of 230 µM·h. For the same molecule, the AUC at 48 h [29] was 381 µM·h and the AUC at 48 h [30] was 1040 µM·h.
